# Test results reported in ChEMBL document CHEMBL2069269, “Anti-inflammatory Effect of a Cell-Penetrating Peptide Targeting the Nrf2/Keap1 Interaction” (2012).
# The source made the active and inactive calls. The rule behind the calls is not given here. Where a SMILES comes first, the peptide text is derived from it.
# How the values were obtained:
# [1] = biological target: Kelch-like ECH-associated protein 1 (Homo sapiens) (UniProt Q14145); experiment: Inhibition of Keap1 interaction with Nrf2 in human THP1 cells assessed as increase in HO-1 mRNA expression at 100 uM from 3 to 6 hrs by qRT-PCR analysis; type: cell-based; conditions: THP-1
# Chain of Kelch-like ECH-associated protein 1 (Homo sapiens) (Q14145 whole entry): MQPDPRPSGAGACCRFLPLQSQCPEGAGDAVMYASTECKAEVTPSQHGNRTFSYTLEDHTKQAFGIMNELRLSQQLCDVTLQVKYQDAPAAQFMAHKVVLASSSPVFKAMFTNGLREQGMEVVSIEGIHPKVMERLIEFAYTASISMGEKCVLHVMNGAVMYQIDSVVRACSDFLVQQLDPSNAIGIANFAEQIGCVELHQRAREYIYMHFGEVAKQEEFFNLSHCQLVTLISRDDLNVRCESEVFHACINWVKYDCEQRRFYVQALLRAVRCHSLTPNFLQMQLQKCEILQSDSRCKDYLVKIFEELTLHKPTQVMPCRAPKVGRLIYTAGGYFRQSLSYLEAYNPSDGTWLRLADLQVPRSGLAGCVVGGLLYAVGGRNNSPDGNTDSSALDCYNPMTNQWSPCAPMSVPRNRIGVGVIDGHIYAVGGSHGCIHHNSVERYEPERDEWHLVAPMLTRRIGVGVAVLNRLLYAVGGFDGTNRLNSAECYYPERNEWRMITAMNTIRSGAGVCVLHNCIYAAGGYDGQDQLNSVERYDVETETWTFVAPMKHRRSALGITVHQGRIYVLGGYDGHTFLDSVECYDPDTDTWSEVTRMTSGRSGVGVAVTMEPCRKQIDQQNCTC
# Summary of the method: (§1)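 Human THP-1 monocytes were incubated with peptide over a time course. HO-1 mRNA was measured by qRT-PCR and normalised to GAPDH mRNA. Data are means ± SEM, n = 3. A dose series of 7.5, 18.75, 37.5 and 75 μM was also tested by the same read-out.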
# [2] = biological target: Kelch-like ECH-associated protein 1 (Homo sapiens) (UniProt Q14145); experiment: Inhibition of Keap1 interaction with Nrf2 in human THP1 cells assessed as increase in HO-1 mRNA expression at 100 uM from 2 to 8 hrs by qRT-PCR analysis; type: cell-based; conditions: THP-1; summary of the method: as §1
# [3] = biological target: Kelch-like ECH-associated protein 1 (Homo sapiens) (UniProt Q14145); experiment: Inhibition of Keap1 interaction with Nrf2 in human THP1 cells assessed as increase in Nrf2 protein expression at 100 uM from 1 to 6 hrs by Western blot analysis; type: cell-based; conditions: THP-1
# Summary of the method: (§2)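 THP-1 cells were incubated with peptide over a time course, alongside a peptide scrambled in the Keap1-binding 14mer region. Nrf2 protein was detected in cell lysates by Western blot.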
# [4] = biological target: Kelch-like ECH-associated protein 1 (Homo sapiens) (UniProt Q14145); experiment: Inhibition of Keap1 interaction with Nrf2 in human THP1 cells assessed as increase in HO-1 protein expression at 100 uM at 9 to 16 hrs by Western blot analysis; type: cell-based; conditions: THP-1
# Summary of the method: (§3)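 THP-1 monocytes were treated with peptide or the scrambled-sequence control peptide over a time course. HO-1 protein was assessed by Western blot. The blot shown is representative of n = 3 experiments.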
# THP-1 [5] = experiment: Upregulation of Nrf2 mRNA expression in human THP1 cells at 100 uM by qRT-PCR analysis; type: functional, cell-based
# [6] = biological target: Kelch-like ECH-associated protein 1 (Homo sapiens) (UniProt Q14145); experiment: Inhibition of Keap1 interaction with Nrf2 in human THP1 cells assessed as increase in HO-1 protein expression at 37.5 uM by Western blot analysis; type: cell-based; conditions: THP-1
# [7] = biological target: Kelch-like ECH-associated protein 1 (Homo sapiens) (UniProt Q14145); experiment: Inhibition of Keap1 interaction with Nrf2 in human THP1 cells assessed as increase in HO-1 mRNA expression at 75 uM at 6 hrs by qRT-PCR analysis relative to control; type: cell-based; conditions: THP-1; summary of the method: as §1
# THP-1 [8] = experiment: Antiinflammatory activity in human THP1 cells assessed as inhibition of LPS-induced TNFalpha mRNA expression at 100 uM incubated for 4 hrs prior to LPS-stimulation measured after 3 hrs by qRT-PCR analysis
# [9] = biological target: Kelch-like ECH-associated protein 1 (Homo sapiens) (UniProt Q14145); experiment: Inhibition of Keap1 interaction with Nrf2 in human THP1 cells assessed as increase in HO-1 protein expression by Western blot analysis; type: cell-based; conditions: THP-1; summary of the method: as §3
# [10] = biological target: Kelch-like ECH-associated protein 1 (Homo sapiens) (UniProt Q14145); experiment: Inhibition of Keap1 interaction with Nrf2 in human THP1 cells assessed as increase in HO-1 protein expression at 100 uM at 12 hrs by Western blot analysis; type: cell-based; conditions: THP-1; summary of the method: as §3
# [11] = biological target: Kelch-like ECH-associated protein 1 (Homo sapiens) (UniProt Q14145); experiment: Inhibition of Keap1 interaction with Nrf2 in human THP1 cells assessed as increase in Nrf2 protein expression at 100 uM after 3 hrs by Western blot analysis; type: cell-based; conditions: THP-1; summary of the method: as §2
compound,measurement,setting,value
CC(C)C[C@H](NC(=O)[C@H](Cc1ccccc1)NC(=O)[C@H](CCC(=O)O)NC(=O)CNC(=O)[C@@H](NC(=O)[C@H](CCC(=O)O)NC(=O)[C@H](CCC(=O)O)NC(=O)[C@H](CC(=O)O)NC(=O)[C@H](CC(C)C)NC(=O)[C@H](CCC(N)=O)NC(=O)[C@H](CC(C)C)NC(=O)[C@H](CCC(N)=O)NC(=O)[C@H](C)NC(=O)[C@H](Cc1ccccc1)NC(=O)[C@H](Cc1ccccc1)NC(=O)[C@H](C)NC(=O)[C@H](CCCNC(=N)N)NC(=O)[C@H](CCCNC(=N)N)NC(=O)[C@H](CCCNC(=N)N)NC(=O)[C@H](CCC(N)=O)NC(=O)[C@H](CCCNC(=N)N)NC(=O)[C@H](CCCNC(=N)N)NC(=O)[C@H](CCCCN)NC(=O)[C@H](CCCCN)NC(=O)[C@H](CCCNC(=N)N)NC(=O)CNC(=O)[C@@H](N)Cc1ccc(O)cc1)[C@@H](C)O)C(=O)O (H-YGRKKRRQRRRAFFAQLQLDEETGEFL-OH),inhibition,[1],inactive
CC(C)C[C@H](NC(=O)[C@H](CCCNC(=N)N)NC(=O)[C@H](CCCNC(=N)N)NC(=O)[C@H](CCCNC(=N)N)NC(=O)[C@H](CCC(N)=O)NC(=O)[C@H](CCCNC(=N)N)NC(=O)[C@H](CCCNC(=N)N)NC(=O)[C@H](CCCCN)NC(=O)[C@H](CCCCN)NC(=O)[C@H](CCCNC(=N)N)NC(=O)CNC(=O)[C@@H](N)Cc1ccc(O)cc1)C(=O)N[C@@H](CC(=O)O)C(=O)N[C@@H](CCC(=O)O)C(=O)N[C@@H](CCC(=O)O)C(=O)N[C@H](C(=O)NCC(=O)N[C@@H](CCC(=O)O)C(=O)N[C@@H](Cc1ccccc1)C(=O)N[C@@H](CC(C)C)C(=O)N1CCC[C@H]1C(=O)O)[C@@H](C)O,inhibition,[1],Active
CC[C@H](C)[C@H](NC(=O)[C@H](CC(=O)O)NC(=O)[C@@H](NC(=O)CNC(=O)[C@H](Cc1ccccc1)NC(=O)[C@H](CCC(=O)O)NC(=O)[C@H](CCCNC(=N)N)NC(=O)[C@H](CCCNC(=N)N)NC(=O)[C@H](CCCNC(=N)N)NC(=O)[C@H](CCC(N)=O)NC(=O)[C@H](CCCNC(=N)N)NC(=O)[C@H](CCCNC(=N)N)NC(=O)[C@H](CCCCN)NC(=O)[C@H](CCCCN)NC(=O)[C@H](CCCNC(=N)N)NC(=O)CNC(=O)[C@@H](N)Cc1ccc(O)cc1)[C@@H](C)O)C(=O)N[C@@H](CCC(N)=O)C(=O)N[C@@H](CC(C)C)C(=O)N[C@H](C(=O)N[C@@H](CCC(=O)O)C(=O)N1CCC[C@H]1C(=O)N[C@@H](CCC(N)=O)C(=O)N[C@@H](CC(C)C)C(=O)N[C@@H](CCC(=O)O)C(=O)O)[C@@H](C)CC (H-YGRKKRRQRRREFGTDIQLIEPQLE-OH),inhibition,[2],inactive
same,inhibition,[3],inactive
same,inhibition,[4],inactive
CC[C@H](C)[C@H](NC(=O)[C@@H]1CCCN1C(=O)[C@H](CC(C)C)NC(=O)[C@H](Cc1ccccc1)NC(=O)[C@H](CCC(=O)O)NC(=O)CNC(=O)[C@@H](NC(=O)[C@H](CCC(=O)O)NC(=O)[C@H](CCC(=O)O)NC(=O)[C@H](CC(=O)O)NC(=O)[C@H](CC(C)C)NC(=O)[C@H](CCC(N)=O)NC(=O)[C@@H](N)CC(C)C)[C@@H](C)O)C(=O)N[C@@H](CCC(N)=O)C(=O)O,inhibition,[2],inactive
CC[C@H](C)[C@H](NC(=O)[C@@H]1CCCN1C(=O)[C@H](CC(C)C)NC(=O)[C@H](Cc1ccccc1)NC(=O)[C@H](CCC(=O)O)NC(=O)CNC(=O)[C@@H](NC(=O)[C@H](CCC(=O)O)NC(=O)[C@H](CCC(=O)O)NC(=O)[C@H](CC(=O)O)NC(=O)[C@H](CC(C)C)NC(=O)[C@H](CCC(N)=O)NC(=O)[C@H](CC(C)C)NC(=O)[C@H](CCCNC(=N)N)NC(=O)[C@H](CCCNC(=N)N)NC(=O)[C@H](CCCNC(=N)N)NC(=O)[C@H](CCC(N)=O)NC(=O)[C@H](CCCNC(=N)N)NC(=O)[C@H](CCCNC(=N)N)NC(=O)[C@H](CCCCN)NC(=O)[C@H](CCCCN)NC(=O)[C@H](CCCNC(=N)N)NC(=O)CNC(=O)[C@@H](N)Cc1ccc(O)cc1)[C@@H](C)O)C(=O)N[C@@H](CCC(N)=O)C(=O)O,inhibition,[1],inactive
same,Activity,THP-1 [5],inactive
same,inhibition,[6],Active
same,fold change (FC),[7],24
same,inhibition at 100 µM,THP-1 [8],61%
same,inhibition,[9],Dose-dependent effect
same,inhibition,[10],Active
same,inhibition,[11],Active
